pIC50, pKi: −log10 of the molar value.
Tests used:
[1] = biological target: T1, GABA-A receptor; alpha-3/beta-3/gamma-2 (Homo sapiens, UniProt P18507+P28472+P34903); assay: Binding affinity measured using LtK- cell membranes expressing GABA alpha-3-beta-3-gamma-2 receptor
T1 sequence (P18507 whole entry): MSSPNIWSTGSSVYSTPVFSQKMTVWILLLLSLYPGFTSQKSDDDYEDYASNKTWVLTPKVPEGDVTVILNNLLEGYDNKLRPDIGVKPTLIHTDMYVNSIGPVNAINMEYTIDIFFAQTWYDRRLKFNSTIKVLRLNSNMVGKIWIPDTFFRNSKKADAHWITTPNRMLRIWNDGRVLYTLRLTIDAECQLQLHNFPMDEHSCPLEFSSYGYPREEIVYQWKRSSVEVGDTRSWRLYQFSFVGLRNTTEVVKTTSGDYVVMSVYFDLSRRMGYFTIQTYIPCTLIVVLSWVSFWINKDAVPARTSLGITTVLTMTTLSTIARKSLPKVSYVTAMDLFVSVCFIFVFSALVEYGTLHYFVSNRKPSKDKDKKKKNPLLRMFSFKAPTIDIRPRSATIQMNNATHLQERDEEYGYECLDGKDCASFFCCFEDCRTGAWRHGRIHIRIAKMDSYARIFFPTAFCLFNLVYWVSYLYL
T1 sequence (P28472 whole entry): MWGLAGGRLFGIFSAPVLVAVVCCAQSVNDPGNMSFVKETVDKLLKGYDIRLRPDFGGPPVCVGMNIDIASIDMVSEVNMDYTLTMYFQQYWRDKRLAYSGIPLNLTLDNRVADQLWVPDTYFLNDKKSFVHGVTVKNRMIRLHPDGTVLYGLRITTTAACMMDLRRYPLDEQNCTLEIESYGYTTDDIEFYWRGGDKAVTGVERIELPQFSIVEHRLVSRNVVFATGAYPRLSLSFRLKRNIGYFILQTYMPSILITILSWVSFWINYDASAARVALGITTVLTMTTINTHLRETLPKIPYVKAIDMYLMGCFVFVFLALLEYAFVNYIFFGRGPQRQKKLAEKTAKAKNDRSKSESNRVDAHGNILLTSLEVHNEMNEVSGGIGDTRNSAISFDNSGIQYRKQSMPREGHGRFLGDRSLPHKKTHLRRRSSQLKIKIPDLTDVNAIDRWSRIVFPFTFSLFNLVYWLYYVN
T1 sequence (P34903 whole entry): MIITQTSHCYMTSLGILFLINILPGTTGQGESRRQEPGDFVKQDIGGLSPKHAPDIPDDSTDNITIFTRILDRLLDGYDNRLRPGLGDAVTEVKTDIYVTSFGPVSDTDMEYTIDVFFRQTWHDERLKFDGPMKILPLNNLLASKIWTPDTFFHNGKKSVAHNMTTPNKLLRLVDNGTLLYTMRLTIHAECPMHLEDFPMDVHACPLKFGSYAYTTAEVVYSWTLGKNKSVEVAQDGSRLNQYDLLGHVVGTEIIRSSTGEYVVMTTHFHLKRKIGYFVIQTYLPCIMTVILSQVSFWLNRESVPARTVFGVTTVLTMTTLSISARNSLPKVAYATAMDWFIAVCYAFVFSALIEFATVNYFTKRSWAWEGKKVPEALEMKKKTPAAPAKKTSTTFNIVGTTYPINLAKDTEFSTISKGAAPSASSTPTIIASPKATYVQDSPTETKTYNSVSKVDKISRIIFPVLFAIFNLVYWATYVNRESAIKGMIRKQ

[2] = biological target: T2, GABA-A receptor; alpha-2/beta-3/gamma-2 (Homo sapiens, UniProt P18507+P28472+P47869); assay: Binding affinity measured using LtK- cell membranes expressing GABA alpha-2-beta-3-gamma-2 receptor
T2 sequence (P18507 whole entry): T1 sequence (P18507 whole entry)
T2 sequence (P28472 whole entry): T1 sequence (P28472 whole entry)
T2 sequence (P47869 whole entry): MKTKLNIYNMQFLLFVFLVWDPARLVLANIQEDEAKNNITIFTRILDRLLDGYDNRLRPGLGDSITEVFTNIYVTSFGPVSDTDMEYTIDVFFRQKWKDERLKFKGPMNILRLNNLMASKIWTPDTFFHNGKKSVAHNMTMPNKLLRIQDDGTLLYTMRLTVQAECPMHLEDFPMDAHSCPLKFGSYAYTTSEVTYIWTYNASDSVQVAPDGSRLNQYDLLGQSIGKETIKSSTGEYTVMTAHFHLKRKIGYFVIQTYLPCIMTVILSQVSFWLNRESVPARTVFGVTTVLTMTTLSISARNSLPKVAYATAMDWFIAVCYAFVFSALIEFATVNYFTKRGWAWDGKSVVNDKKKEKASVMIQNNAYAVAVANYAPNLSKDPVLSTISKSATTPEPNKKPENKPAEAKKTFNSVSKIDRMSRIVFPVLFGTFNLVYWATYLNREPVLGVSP

[3] = biological target: T3, GABA-A receptor; alpha-1/beta-3/gamma-2 (Homo sapiens, UniProt P14867+P18507+P28472); assay: Binding affinity measured using LtK- cell membranes expressing GABA alpha-1-beta-3-gamma-2 receptor
T3 sequence (P14867 whole entry): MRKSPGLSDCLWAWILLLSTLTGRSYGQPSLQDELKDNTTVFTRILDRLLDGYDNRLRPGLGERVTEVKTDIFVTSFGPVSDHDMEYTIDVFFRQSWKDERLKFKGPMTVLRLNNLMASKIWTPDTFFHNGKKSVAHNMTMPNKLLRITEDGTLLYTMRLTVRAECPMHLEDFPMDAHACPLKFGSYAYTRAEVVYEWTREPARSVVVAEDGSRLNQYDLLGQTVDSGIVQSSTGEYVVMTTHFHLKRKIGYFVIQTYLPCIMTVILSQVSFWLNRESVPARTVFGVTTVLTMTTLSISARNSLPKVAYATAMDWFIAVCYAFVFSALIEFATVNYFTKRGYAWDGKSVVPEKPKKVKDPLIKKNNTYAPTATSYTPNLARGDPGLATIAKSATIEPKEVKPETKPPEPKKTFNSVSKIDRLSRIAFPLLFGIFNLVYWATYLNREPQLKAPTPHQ
T3 sequence (P18507 whole entry): T1 sequence (P18507 whole entry)
T3 sequence (P28472 whole entry): T1 sequence (P28472 whole entry)

[4] = biological target: GABA-A receptor; alpha-6/beta-3/gamma-2 (Homo sapiens, UniProt P18507+P28472+Q16445); assay: Binding affinity measured using LtK- cell membranes expressing Gamma-aminobutyric acid A receptor alpha-6-beta-3-gamma-2
Sequence of GABA-A receptor; alpha-6/beta-3/gamma-2 (Q16445 whole entry, one chain of several): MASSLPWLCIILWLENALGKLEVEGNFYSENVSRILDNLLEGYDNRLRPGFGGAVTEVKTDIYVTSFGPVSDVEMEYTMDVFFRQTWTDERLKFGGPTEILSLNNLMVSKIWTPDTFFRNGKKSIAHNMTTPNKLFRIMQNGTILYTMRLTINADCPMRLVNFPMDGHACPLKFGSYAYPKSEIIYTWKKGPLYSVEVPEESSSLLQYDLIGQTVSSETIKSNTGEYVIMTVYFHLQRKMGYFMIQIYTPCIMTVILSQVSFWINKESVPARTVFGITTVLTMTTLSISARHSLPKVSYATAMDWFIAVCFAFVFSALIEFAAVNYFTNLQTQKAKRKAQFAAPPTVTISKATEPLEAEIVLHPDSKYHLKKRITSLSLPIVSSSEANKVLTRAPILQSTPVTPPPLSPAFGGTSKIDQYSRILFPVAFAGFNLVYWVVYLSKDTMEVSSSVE
Method in brief: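 Ltk- cells expressing human α6β3γ2, scraped into PBS and resuspended in 10 mM KH2PO4/100 mM KCl pH 7.4. 1 h at 4 °C to equilibrium, filtration, scintillation counting.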

[5] = biological target: GABA-A receptor; anion channel; assay: Displacement of [3H]flunitrazepam from GABA-A Benzodiazepine receptor of rat brain cortical membranes; assay type: cell membranes, Membrane
Method in brief: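 Rat cerebral cortex homogenized in 50 mM Tris-citrate, pH 7.4, and washed by centrifugation (20000g). […] Nonspecific binding with 10 μM Ro15-1788. Ended by vacuum filtration. IC50 estimated from at least six inhibitor concentrations; mean ± SEM of at least three determinations.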

[6] = biological target: T4, GABA-A receptor; alpha-5/beta-3/gamma-2 (Homo sapiens, UniProt P18507+P28472+P31644); assay: Binding affinity measured using LtK- cell membranes expressing Gamma-aminobutyric acid A receptor alpha-5-beta-3-gamma-2
T4 sequence (P18507 whole entry): T1 sequence (P18507 whole entry)
T4 sequence (P28472 whole entry): T1 sequence (P28472 whole entry)
T4 sequence (P31644 whole entry): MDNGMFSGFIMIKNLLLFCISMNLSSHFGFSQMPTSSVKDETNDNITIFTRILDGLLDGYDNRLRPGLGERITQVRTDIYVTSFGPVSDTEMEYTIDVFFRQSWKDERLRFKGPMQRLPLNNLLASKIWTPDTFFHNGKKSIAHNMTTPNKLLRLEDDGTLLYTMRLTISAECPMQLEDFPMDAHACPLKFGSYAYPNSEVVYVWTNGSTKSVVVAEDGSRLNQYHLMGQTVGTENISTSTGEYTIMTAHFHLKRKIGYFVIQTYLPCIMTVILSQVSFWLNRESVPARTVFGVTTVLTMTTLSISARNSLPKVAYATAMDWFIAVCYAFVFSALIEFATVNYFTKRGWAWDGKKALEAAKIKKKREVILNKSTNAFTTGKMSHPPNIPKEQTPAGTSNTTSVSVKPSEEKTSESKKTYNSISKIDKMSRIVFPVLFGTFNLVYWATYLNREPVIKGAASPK

[7] = biological target: T4, GABA-A receptor; alpha-5/beta-3/gamma-2; assay: Binding affinity for GABA-A alpha-5-beta-3-gamma-2 receptor expressed in L (tk-) cells; assay type: cell-based
Method in brief: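 Competition binding against [3H]Ro15-1788 (1-2 nM final) on human GABAA receptors expressed in Ltk- cells, scraped into PBS and resuspended in 10 mM KH2PO4/100 mM KCl pH 7.4. Incubated to equilibrium 1 h at 4 °C, filtered, scintillation counted.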

[8] = biological target: T2, GABA-A receptor; alpha-2/beta-3/gamma-2; assay: Binding affinity for GABA-A alpha-2-beta-3-gamma-2 receptor expressed in L(tk-) cells; assay type: cell-based
Method in brief: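 Competition binding on Ltk- cells expressing human α2β3γ2 GABAA receptors. Cells were scraped into PBS, centrifuged at 3000g and resuspended in phosphate buffer (10 mM KH2PO4, 100 mM KCl, pH 7.4 at 4 °C). Radioligand was [3H]Ro15-1788 at 1–2 nM, with test compound at 10^-9–10^-5 M. Nonspecific binding was defined by 10^-5 M diazepam. Incubation ran 1 h at 4 °C to equilibrium, followed by filtration and scintillation counting.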

Structure (SMILES)	pKi [1]	pKi [2]	pKi [3]	pKi [4]	pIC50 [5]	pKi [6]	pKi [7]	pKi [8]
CCCOc1ccc2[nH]c3cnc(N)c(COC)c3c2c1	6.15	6.27	7.35	< 5.52	6.16	6.42		
COCc1c(N=C=S)[nH]cc2nc3ccc(OCc4ccccc4)cc3c1-2	7.23	7.08	7.60	< 5.00	7.40	6.80		
CCCCCCCCOc1ccc2[nH]c3cnc(C(=O)OCC)c(CC)c3c2c1	4.46	4.53		< 4.52	< 6.00		4.90	
CCOc1cc2c(cn1)[nH]c1ccccc12			8.19	< 6.00		6.06		7.60
CCOC(=O)c1[nH]cc2nc3ccc(OC)cc3c-2c1COC	8.76	8.92	9.85	< 5.00	9.00	8.40		
CCCCCCCCOc1ccc2[nH]c3cnc(C(=O)OCC)c(COC)c3c2c1	< 5.52	< 5.52	< 6.00	< 5.52	6.48	< 5.52		
CCCOc1ccc2[nH]c3cnc(OCCC)c(COC)c3c2c1	6.57	6.67	7.61	< 5.00	7.36	6.48		
CCOC(=O)c1[nH]cc2nc3ccc(OCc4cccc5ccccc45)cc3c-2c1CC	6.52	6.54	6.74	< 5.00	7.86	6.57		
